HNF4A DNA FP = change in binding of human HNF4 alpha to DNA; P41235; HNF4a-FITC DNA binding, fluorescence polarization, 1 h; activity change, % at 10 µM; hit rate 0.3% among 360,000; AID 1224865; in the data active = activity change above about 30%, passing the limit was not always enough
aDG glyco act = alpha-DG glycosylation activation; Pro5-aDG cells, alpha-DG glycosylation AlphaScreen (IIH6); 0% Pro5, 100% B10-LARGE cell signal; activation, % at 10 µM; hit rate 0.22% among 360,000; AID 624168;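 active = activation of at least 8% versus controls, or a plate z-score of at least 8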;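 note: Pro5 are CHO cells carrying HIG-tagged alpha-DG that lacks glycosylation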
XiGFP reactiv = activators of X-chromosome reactivation in mouse fibroblasts | XiGFP mouse fibroblasts, % GFP-positive cells imaging, 3 d; cells co-treated with 5-aza-dC sensitizer; scaled so ellipticine positive control = 100% | activation, % at 7.58 µM | hit rate 0.055% among 360,000 | AID 743238;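 active = mean normalized replicate activation at least 10% and every replicate at or above 10%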;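 note: 0% = median of on-plate neutral control wells and 100% = ellipticine 6 µM median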
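Material: SV40-immortalized XiGFP fibroblast cells, line 68-5-11 | Buffer or medium: DMEM containing 5-aza-dC | Dosing: One concentration, pinned | Times: 3 d treatment, 15 min room-temperature fixation | Controls: Ellipticine 6 µM positive control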
CSN deneddyl inh = CSN deneddylation inhibition. Q92905. Purified CSN, SCF-Nedd8-OG deneddylation, fluorescence polarization. inhibition, % at 12.5 µM. hit rate 0.38% among 360,000;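 active = pattern-corrected inhibition above about 35%, with an unprinted fluorescence ratio check between 0.5 and 1.5, limit read from the data, passing the limit was not always enough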;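 note: 0% = enzyme with substrate and 100% = substrate without enzyme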
Target sequence (Q92905 whole entry, looked up, one chain of several): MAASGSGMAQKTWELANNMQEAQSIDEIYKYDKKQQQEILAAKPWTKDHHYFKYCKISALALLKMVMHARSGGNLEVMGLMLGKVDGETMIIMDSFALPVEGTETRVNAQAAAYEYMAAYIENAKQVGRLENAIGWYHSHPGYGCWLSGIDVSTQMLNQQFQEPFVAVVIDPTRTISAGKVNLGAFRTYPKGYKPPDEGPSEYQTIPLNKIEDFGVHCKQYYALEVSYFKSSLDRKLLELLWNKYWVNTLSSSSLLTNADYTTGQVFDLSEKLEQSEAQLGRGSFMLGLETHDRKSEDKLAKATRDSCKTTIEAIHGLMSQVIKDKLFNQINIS
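Assay system: Purified human Csn5 enzyme expressed in HEK293T cells | Amount: Enzyme 0.24 nM | Measured by: Fluorescence polarization readout | Medium: Tris/NaCl/DTT buffer, pH 7.5 | Compound dosing: One concentration, 12.5 µM, 0.25% DMSO | Times: 90 min incubation of compound, enzyme and substrate at room temperature | Control set: no-enzyme wells high, enzyme-with-substrate wells low | Read-out: % inhibition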
Rpn11 block = blocks the human proteasome subunit Rpn11 | O00487 | human 26S proteasome, Ub4-pepOG fluorescence polarization; 20S core pre-blocked with epoxomicin | inhibition, % at 20 µM | hit rate 0.59% among 360,000;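 active = inhibition at 20 µM, scaled to each plate's controls, above about 33%, limit read from the data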
Target sequence (O00487 whole entry, looked up): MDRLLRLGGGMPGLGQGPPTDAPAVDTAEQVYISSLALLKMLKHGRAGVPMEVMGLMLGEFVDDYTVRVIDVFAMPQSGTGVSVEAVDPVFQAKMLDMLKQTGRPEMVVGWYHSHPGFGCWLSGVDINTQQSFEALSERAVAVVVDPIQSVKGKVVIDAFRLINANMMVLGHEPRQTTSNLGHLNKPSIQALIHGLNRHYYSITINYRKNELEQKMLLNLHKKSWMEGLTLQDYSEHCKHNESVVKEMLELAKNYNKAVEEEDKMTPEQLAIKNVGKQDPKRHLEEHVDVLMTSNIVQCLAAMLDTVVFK
TPT1 inhibitor = inhibitors of Candida albicans tRNA 2'-phosphotransferase TPT1 | recombinant caTPT1, FP RNA substrate dephosphorylation | inhibition, % at 5 µM | hit rate 0.81% among 300,000 | AID 1962;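 active = inhibition above the mean of all tested compounds plus 3 SD, set per screening campaign, cut at about 24% in these data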;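 note: plate controls were DMSO alone for no effect and ferristatin control at 100 nM for full effect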
TPT1 inh confirm = confirmation of Candida albicans TPT1 inhibitors | shares compounds with TPT1 inhibitor | recombinant caTPT1, fluorescence polarization, RNase T1 coupled | inhibition, % at 5 µM | hit rate 74% among 2,400 | AID 2149;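 active = inhibition above the primary screen limit, the mean inhibition of all tested compounds plus 3 SD, cut at about 25% in these data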
RNase T1 inh = blocks Aspergillus oryzae RNase T1, a TPT1 counter-screen. shares compounds with TPT1 inhibitor. hit rate 83% among 2,400. inhibition, % at 5 µM. RNase T1 cleavage, fluorescence polarization, 1536-well;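 active = inhibition above the solvent-only control well mean plus 3 SD, limit set per screening run, cut at about 23% in these data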;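 note: plate controls were DMSO wells with enzyme for no effect and wells without RNase T1 for full effect; inhibitors block cleavage so intact labeled substrate keeps polarization high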
* marks the source's active call; other numbers are inactive results; · = not tested or not shown. Sampled rows, rich in hits. Any-hit rate of the full collection: about 1.3%.

SMILES | HNF4A DNA FP | aDG glyco act | XiGFP reactiv | CSN deneddyl inh | Rpn11 block | TPT1 inhibitor | TPT1 inh confirm | RNase T1 inh
C=CCn1c(C(CC(C)C)CC(C)O)n[nH]c1=S (stereo unspecified) | -1 | 0 | 0 | 1 | 5 | 43* | 2 | 4
O=C1N(Cc2cccc(Cl)c2)C[C@@H]2C[C@@H](c3c[nH]c4ccccc34)N3CCC[C@@]123 | 85* | 0 | 0 | 49* | · | 26* | 30* | 40*
O=C1/C(=C/N(C(=O)c2ccco2)c2ccc(Br)cc2)Sc2ccccc21 | 14 | 0 | · | 21 | 52* | 70* | 71* | 85*
Cc1cc[n+](-c2nc3ccccc3nc2C(=C=[N-])C#N)cc1 | 26 | 0 | · | 35 | 31 | 20 | · | ·
COc1ccccc1[C@@H]1C(c2ccccc2)=NN(c2ccc(Br)cc2)[C@H]1C(=O)N1CCOC1=O | 2 | 0 | 0 | 1 | 11 | · | · | ·
O=C(O)Cc1sc(Nc2ccccc2)nc1-c1cccs1 | 45* | 0 | · | 51* | · | 42* | 36* | 46*
COCCNC(=S)N/N=C/c1c2ccccc2cc2ccccc12 | 6 | 0 | 0 | 0 | 20 | 40* | 51* | 61*
COc1cccc(/C=N/NC(=O)c2oc3nc(-c4ccccc4)cc(-c4ccco4)c3c2N)c1 | 39* | 0 | 0 | 5 | · | 82* | 86* | 97*
CC(C)N1CCc2c(sc(NC(=O)c3ccc(S(=O)(=O)N4CCOCC4)cc3)c2C#N)C1 | 98 | 1 | · | 26 | · | 127* | 156* | 147*
COC(=O)Cn1cc(/C=C/c2cc[n+](C)cc2)c2ccccc21 | 92 | 0 | 0 | 68 | · | 35* | 41* | 49*
Nc1ccc(C(=O)NNC(=O)C2COc3ccccc3O2)cc1[N+](=O)[O-] (stereo unspecified) | 5 | 0 | 0 | -6 | -2 | -2 | · | ·
CSCCC(NC(=O)c1ccc(Cl)cc1)C(=O)OCC(=O)N1CCCC1=O (stereo unspecified) | 1 | 0 | 0 | 0 | -9 | -2 | · | ·
CN(C)S(=O)(=O)c1cc(NC(=O)CN2CCCc3ccccc32)ccc1Cl | 15 | 0 | 0 | 7 | · | 46* | 51* | 61*
Cc1[nH]c2ccccc2c1/C=C/C(=O)c1ccccc1 | 24 | 0 | 0 | 15 | · | 32* | 63* | 75*
CCN(CC)CCNc1nc(-c2cccs2)c(CC(=O)O)s1 | 2 | 0 | 0 | 0 | 16 | 29* | 6 | 7
Cc1sc2ncnc(SCC(=O)NC(C)(C)C)c2c1C | 2 | 0 | 0 | -4 | -7 | -2 | · | ·
C[C@H]1CN([C@@H](C)CO)C(=O)c2cccc(N(C)C)c2O[C@@H]1CN(C)S(=O)(=O)c1cccs1 | · | · | 0 | · | · | · | · | ·
CN1CCc2c(sc3nc(SCC(=O)N4CCCCC4)n(-c4ccccc4)c(=O)c23)C1 | 4 | 0 | 0 | -5 | 4 | 6 | · | ·
CN(C)c1ccc2c(c1)[C@@H]1C[C@H](CC(=O)N3CCCCC3)O[C@H](CO)[C@@H]1O2 | · | · | 0 | · | · | · | · | ·
COc1ccc(COc2ccc3c(C)cc(=O)oc3c2)cc1 | 1 | 0 | 0 | 1 | -3 | -3 | · | ·
C[C@@H]1CN([C@@H](C)CO)C(=O)Cc2cc(NC(=O)C3CC3)ccc2O[C@H]1CN(C)CC1CC1 | · | · | 0 | · | · | · | · | ·
COC1=C/C(=C/c2c(O)c(C#N)c3ccccn23)C=CC1=O | 3 | 0 | 0 | 1 | 16 | 30* | 10 | 13
Cc1nc(S/C(=C\c2ccc(OCc3ccccc3Cl)cc2)C(=O)O)n[nH]1 | 2 | 0 | · | -2 | 0 | -4 | · | ·
O=[N+]([O-])c1c(Nc2ccccn2)cc(Cl)c2nonc12 | 16 | 0 | 0 | -76 | · | 128* | 135* | 130*
CC(C)c1cc(=O)oc2c3c4c(cc12)CCCN4CCC3 | 13 | 0 | · | 2 | 1 | 29* | 32* | 41*
SMILES | HNF4A DNA FP | aDG glyco act | XiGFP reactiv | CSN deneddyl inh | Rpn11 block | TPT1 inhibitor | TPT1 inh confirm | RNase T1 inh
N=c1oc2cc(O)ccc2cc1C(=O)Nc1ccc(Cl)cc1 | 34 | 0 | 0 | 5 | 12 | 50* | 70* | 80*
Cc1nnc(SCC(=O)N2CC(=O)Nc3ccccc32)n1C | 1 | 0 | · | -2 | 3 | 1 | · | ·
O=C1/C(=C/C=C/c2ccco2)SC(=S)N1NS(=O)(=O)c1ccccc1 | -58 | 0 | 0 | 62 | · | 85* | 67* | 34*
Nc1c(C(=O)NC2CC2)sc2nc3c(c(-c4ccco4)c12)CC/C3=C/c1ccco1 | -42 | 0 | · | 52 | -26 | 36* | 3 | 1
CC(C)OCCCN(C)C1CCN(S(=O)(=O)c2csc(C(N)=O)c2)CC1 | -1 | 0 | 0 | -1 | 4 | -3 | · | ·
COc1ccc(C(=O)c2c(N)sc3c2CCN(C)C3)cc1 | -13 | 0 | 0 | 3 | 1 | 42* | 40* | 48*
CCN(CC)c1ccc(/C=C2\SC(=O)N(C(C)C)C2=O)o1 | 81 | 0 | · | 0 | · | 178* | 172* | 157*
CCCCC(CCCC)=N/N=C/c1c(O)n(CC)c2cc(C3=NNC(=O)CC3)ccc12 | 20 | 0 | · | -3 | · | 34* | 17 | 22*
CC(C)N1CCc2c(sc(NC(=S)NC(=O)c3ccccc3)c2C#N)C1 | 44* | 0 | 3 | 40* | · | 94* | 81* | 86*
CCOC(=O)c1c(CSc2ccccc2)n(C)c2cc(Br)c(OC)c(O)c12 | 2 | 0 | 0 | 1 | 0 | 0 | · | ·
Cc1nc2ccccc2c(=O)n1/N=C/c1c(O)ccc2ccccc12 | 7 | 0 | 0 | -18 | -8 | 39* | 5 | 8
COc1ccccc1N1CCN(C(=O)CSc2ncccc2-c2nc3ccccc3[nH]2)CC1 | 25 | 1 | · | 23 | 31 | 13 | · | ·
COc1ccc(Nc2ccc(S(=O)(=O)N3CCCCC3)cc2[N+](=O)[O-])cc1 | -4 | -1 | 0 | -2 | -3 | 67* | 6 | 9
CCn1c(O)c(/C=C/C=C/C=Nc2ccccc2)sc1=S | 18 | 0 | 0 | 11 | 38 | 12 | · | ·
